In the library only some 3.8% were active in any assay of this set; here they are far more common.
KCNK3 inh: human KCNK3 channel inhibitors, primary screen, CHO cells, FluxOR thallium flux, B-score. FluxOR fluorescence; hits give low values. B-score at 10 µM. 340,000 tested, 0.84% active. AID 602410, 2012;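 active = B-score under library mean minus 4 SD, starting fluorescence ratio at most library mean plus 5 SD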;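 also: more negative B-score means stronger inhibition of thallium flux through KCNK3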
hERG rescue: hERG rescue from dofetilide block, primary screen, cell-based, CHO-hERG, FluxOR thallium flux, dofetilide IC70 | activation (rescue from dofetilide block), less the hit threshold, % at 10 µM | dofetilide IC70 present | Voltage-gated inwardly rectifying potassium channel KCNH2 (Homo sapiens), Q12809 | 310,000 tested, 0.51% active;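 active = activation above the mean of controls blocked by dofetilide plus 5 SD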;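 also: thallium influx through hERG after potassium depolarization seen as dye fluorescence rise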
Target sequence (Q12809 whole entry, looked up): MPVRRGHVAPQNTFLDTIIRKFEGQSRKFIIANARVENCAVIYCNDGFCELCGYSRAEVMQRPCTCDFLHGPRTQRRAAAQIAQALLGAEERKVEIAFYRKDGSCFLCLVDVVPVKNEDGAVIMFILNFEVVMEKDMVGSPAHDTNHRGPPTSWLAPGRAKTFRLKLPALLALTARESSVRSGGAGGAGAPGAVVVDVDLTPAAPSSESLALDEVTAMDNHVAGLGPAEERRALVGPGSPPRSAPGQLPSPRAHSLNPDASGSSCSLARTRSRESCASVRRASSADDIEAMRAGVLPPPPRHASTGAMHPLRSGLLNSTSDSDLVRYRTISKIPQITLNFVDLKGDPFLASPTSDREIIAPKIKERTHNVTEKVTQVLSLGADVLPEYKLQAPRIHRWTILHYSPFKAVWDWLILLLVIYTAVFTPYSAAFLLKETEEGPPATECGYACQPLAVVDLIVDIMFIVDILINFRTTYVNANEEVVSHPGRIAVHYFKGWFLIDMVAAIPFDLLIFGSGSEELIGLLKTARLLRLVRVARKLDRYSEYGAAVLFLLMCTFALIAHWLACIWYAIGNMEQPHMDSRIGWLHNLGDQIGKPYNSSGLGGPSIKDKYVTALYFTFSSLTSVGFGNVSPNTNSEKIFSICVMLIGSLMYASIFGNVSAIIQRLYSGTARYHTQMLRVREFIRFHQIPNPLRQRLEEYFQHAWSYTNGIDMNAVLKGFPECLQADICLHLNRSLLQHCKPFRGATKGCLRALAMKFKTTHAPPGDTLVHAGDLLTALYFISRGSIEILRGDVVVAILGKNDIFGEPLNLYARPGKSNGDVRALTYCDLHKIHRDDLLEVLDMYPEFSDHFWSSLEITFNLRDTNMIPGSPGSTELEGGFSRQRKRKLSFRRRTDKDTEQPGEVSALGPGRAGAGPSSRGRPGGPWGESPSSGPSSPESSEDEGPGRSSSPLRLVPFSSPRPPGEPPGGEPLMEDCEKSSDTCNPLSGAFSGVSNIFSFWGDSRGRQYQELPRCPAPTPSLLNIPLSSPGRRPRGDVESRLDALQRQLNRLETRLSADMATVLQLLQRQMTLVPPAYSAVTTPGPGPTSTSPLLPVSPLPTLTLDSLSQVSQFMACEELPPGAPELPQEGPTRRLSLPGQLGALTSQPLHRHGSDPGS
KCNQ1 act: potentiators or activators of KCNQ1 channel, primary screen, cell-based, thallium flux, high-throughput; Potassium voltage-gated channel subfamily KQT member 1 (Homo sapiens), P51787; CHO-K1 KCNQ1, thallium flux FluxOR fluorescence; hits give high values; B-score at 10 µM; 310,000 tested, 0.35% active; AID 2648, 2010;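 active = fluorescence ratio B-score, a plate-corrected score, at least three library SD, with initial intensity B-score within 5 SD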
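Assay system: stable KCNQ1 CHO-K1 line; medium: assay buffer, equal DMSO in all wells; timing: 90 min dye loading and 20 min compound exposure, both at room temperature; technique: kinetic FluxOR thallium fluorescence, 10-s 1-Hz baseline, 110-s post-stimulus read; read-out basis: B score of baseline-normalized fluorescence ratio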
KCNK9 block: KCNK9 potassium channel inhibitors, primary screen, HEK293 cells, thallium flux; FluxOR thallium flux fluorescence; hits give low values; 310,000 tested, 1.2% active; B-score at 10 µM; Potassium channel subfamily K member 9 (Homo sapiens), Q9NPC2;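 active = ratio B-score over 3 SD below the library mean, with starting fluorescence within 5 SD of its mean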;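 also: negative B-score means less thallium flux so channel inhibition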
KCNQ1 inh: inhibitors of human KCNQ1 channel, primary screen, cell-based, thallium flux, high-throughput | Potassium voltage-gated channel subfamily KQT member 1 (Homo sapiens), P51787 | CHO-K1 KCNQ1, FluxOR thallium flux fluorescence; hits give high values | B-score at 10 µM | 310,000 tested, 1.3% active;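 active = compounds whose thallium flux B-score, printed positive for inhibition, exceeds three library SD while starting fluorescence stays within three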;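 also: channel opened by potassium depolarization with thallium stimulus after 20 min compound exposure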
Kir21 block: inhibitors of mouse Kir2.1 inward-rectifier potassium channel; Inward rectifier potassium channel 2 (Mus musculus), P35561; HEK293-Kir2.1, FluxOR thallium flux fluorescence; hits give low values; B-score at 10 µM; 310,000 tested, 0.85% active;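 active = fluorescence ratio B-score at or below minus 3 SD of library scores, with starting-brightness B-score within 2 SD, cut at about -4.2 in these data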;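 also: channel flux triggered by added potassium and thallium sulfate stimulus; B-score of peak minus minimum fluorescence over baseline after thallium stimulus; more negative B-score means stronger Kir2.1 block with less thallium influx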
Large screens that a line does not name were inactive.

COc1ccc(CCNCC2C(Oc3ccc(Cl)cc3)C(=O)N2c2ccccc2C)cc1OC (stereo not given)	KCNK9 block -6.82
CCC(C)N(C(=O)CN1C(=O)NC2(CCc3ccccc32)C1=O)C1CCS(=O)(=O)C1 (stereo not given)	none (no result: hERG rescue, KCNQ1 act, KCNK9 block, KCNQ1 inh, Kir21 block)
CCn1c(=O)c(C(=O)NCCCc2ccccc2)c(O)c2ccccc21	KCNQ1 inh 6
COc1ccc(CNC(=O)CN2CCN(S(=O)(=O)c3ccccc3)CC2)cc1	none (no result: hERG rescue, KCNQ1 act, KCNK9 block, KCNQ1 inh, Kir21 block)
CN(CCNC(=O)c1ccc(CS(=O)(=O)c2ccc(Br)cc2)o1)CCc1ccccc1	Kir21 block -4.9
CCCCn1nc2cc(C(=O)NCc3ccc(C(F)(F)F)cc3C(F)(F)F)ccc2c1OCC	KCNQ1 inh 6
CSc1ccc(/C=N/n2c(Cc3ccc(Br)cc3)n[nH]c2=S)cc1	hERG rescue 155
CC(CCc1ccccc1)NC(=O)CCc1cn(C)c2ccccc12 (stereo not given)	Kir21 block -5.6
Cc1ccc(NC(=O)c2ccc3c(c2)OCCO3)cc1S(=O)(=O)Nc1cccc(Cl)c1	KCNQ1 inh 6
Cc1cccc2sc(NS(=O)(=O)c3ccccc3)nc12	KCNQ1 inh 6
CSc1nnc(-c2sccc2OCc2ccc(C)cc2)n1C	Kir21 block -4.3
Cc1ccc(C(=O)Nc2nc(-c3ccccc3)c(-c3ccccc3)o2)cc1	KCNQ1 act 40
N#Cc1c(NCCN)nc(-c2ccccc2)c2c1CCCC2	Kir21 block -6
CCOC(=O)CNC1CC(=O)N(c2cccc(Cl)c2)C1=O (stereo not given)	hERG rescue 5.3
CN(CC(=O)Nc1ccc(N2CCOCC2)cc1)C(=O)CSc1ccc(F)cc1	none
CN1CCN(C(c2ccccn2)c2cc(Cl)c3cccnc3c2O)CC1 (stereo not given)	none
COc1ccc(NC(=O)c2cccc(S(=O)(=O)N3CCCCCC3)c2)cc1	none
CCOC(=O)N1CCN(C(=O)c2ccc3c(=O)n(CCC4=CCCCC4)c(=S)[nH]c3c2)CC1	none
COC(=O)c1cc(-c2ccc(S(=O)(=O)N3CCCC(C)C3)cc2)c(C(F)(F)F)s1 (stereo not given)	KCNQ1 inh 6
O=C(Nc1ccc(N2CCCCCC2)cc1)c1cccc(S(=O)(=O)N2CCOCC2)c1	none (no result: hERG rescue, KCNQ1 act, KCNK9 block, KCNQ1 inh, Kir21 block)
O=C(NC(NNc1ccc([N+](=O)[O-])cc1)(C(F)(F)F)C(F)(F)F)c1ccccc1Cl	none
COCCNCCCCOc1ccccc1-c1ccccc1	Kir21 block -6.3
CN(Cc1cnccn1)Cc1nc(Cc2ccccc2F)no1	hERG rescue 28
Cc1ccccc1N(C(=O)c1snc(C(N)=O)c1N)C(C(=O)NC1CCCCC1)c1ccc(O)cc1 (stereo not given)	KCNQ1 inh 6
CCCCc1c(C)nc2nc(SCc3ccc(Cl)cc3)[nH]n2c1=O	KCNQ1 inh 6
Cc1c(Cl)cccc1NC(=S)NCCC(c1ccccc1)c1ccccc1	KCNQ1 inh 11
O=S(=O)(Nc1cccc(CCc2ccccn2)c1)c1ccc(Cl)cc1	Kir21 block -9.2
O=C(c1cnn(C(=O)c2ccco2)c1)c1cc(F)ccc1O	none (no result: hERG rescue, KCNQ1 act, KCNK9 block, KCNQ1 inh, Kir21 block)
Oc1c(Br)cc(Br)cc1C=Nc1cccc2ncccc12	hERG rescue 4.8, KCNQ1 act 13
O=C(O)C(Cc1ccccc1)N=C(NS(=O)(=O)c1ccccc1)c1ccccc1 (stereo not given)	none (no result: hERG rescue, KCNQ1 act, KCNK9 block, KCNQ1 inh, Kir21 block)
Cc1cc(N2CCN(C)CC2)nc(N2CCOCC2)n1	hERG rescue 8.0
Cc1c(O)ccc(C(=O)CN2CCN(Cc3ccccc3)CC2)c1O	none
COC(=O)C(CCSC)NC(=O)c1cn(-c2ccc(OC)cc2)c(=O)c2ccccc12 (stereo not given)	none
O=C(Nc1cccc(-c2nn[nH]n2)c1)c1csc2c1CCCC2	none
CC(=O)Nc1sc2c(c1C#N)CCC(C)C2 (stereo not given)	none
COc1ccc2nc(Nc3nc(CSc4nnnn4-c4ccccc4)cc(=O)[nH]3)nc(C)c2c1	none
NCC(c1ccccc1)(c1ccccc1)c1ccccc1	Kir21 block -4.8
N#C/C(=C/c1ccc(N2CCOCC2)o1)C(=O)Nc1ccccc1	KCNK9 block -6.6
CCOC(=O)c1ccc([N+](=O)[O-])c(CS(=O)(=O)c2ccc(Cl)cc2)c1	none
CCC/C=C(\CCC)C(NC(=O)OCC(C)C)c1ccc(C(=O)OC)cc1 (stereo not given)	KCNQ1 inh 9
Cc1ccc(Nc2cc(C)c3ccc(O)cc3n2)cc1C	Kir21 block -5.1
O=C1CCC(=O)c2ccc3c4c(ccc1c24)CC3	none (no result: hERG rescue, KCNQ1 act, KCNK9 block, KCNQ1 inh, Kir21 block)
Cc1cc(C)cc(-n2c(C)cc(/C=N\NC(=O)COc3cccc4cccnc34)c2C)c1	KCNQ1 inh 7
Cc1ccc(NC(=O)c2ccc(Cl)c(S(=O)(=O)N3CCCCC3)c2)nc1	none (no result: hERG rescue, KCNQ1 act, KCNK9 block, KCNQ1 inh, Kir21 block)
CCOc1ccc(CN2CCN(CC(O)Cn3c4ccccc4c4ccccc43)CC2)cc1 (stereo not given)	none
CC(C)C(=O)Nc1ccc2c(c1)Cc1cc(NC(=O)C(C)C)ccc1-2	hERG rescue 6.0
O=C(CCNS(=O)(=O)c1ccc(Br)cc1)NCCCSc1ccccc1	none (no result: hERG rescue, KCNQ1 act, KCNK9 block, KCNQ1 inh, Kir21 block)
CCOc1ccc(NCCC(O)c2ccc(F)cc2)cc1 (stereo not given)	none
CC(C)C[C@@H](CN)NC(=O)c1nc[nH]c1C(=O)N[C@@H](CC(=O)O)C(=O)CNC[C@H](C)NC(=O)c1nc[nH]c1C(=O)N[C@@H](CC(=O)O)C(=O)O	none (no result: hERG rescue, KCNQ1 act, KCNK9 block, KCNQ1 inh, Kir21 block)
O=c1c2ccc(Cl)cc2[nH]c(=S)n1CCC1=CCCCC1	hERG rescue 25.3, KCNQ1 act 20
COC(=O)c1ccc(NC(=O)c2ccc(NS(=O)(=O)c3cccc4cccnc34)cc2)cc1	none
CC(C)NC(=O)N(C)C[C@H]1Oc2c(NC(=O)C3CC3)cccc2C(=O)N([C@H](C)CO)C[C@@H]1C	none (no result: hERG rescue, KCNQ1 act, KCNK9 block, KCNQ1 inh, Kir21 block)
COCCNC(=S)N(CCc1c(C)[nH]c2ccc(OC)cc12)Cc1cccnc1	none
O=C(Cc1ccccc1)c1ccc(O)cc1O	none (no result: hERG rescue, KCNQ1 act, KCNK9 block, KCNQ1 inh, Kir21 block)
CCn1ncc(CN2CCCC(CNC(=O)c3ccc(F)cc3)C2)c1C (stereo not given)	none
Oc1ccccc1Nc1nc(NCC2CCCO2)c2ccccc2n1 (stereo not given)	Kir21 block -12
